# Assay outcomes: PubChem, Broad Institute
# IDH1 mut inh: IDH1 R132H (human) inhibition; inhibition, % at 10 µM; AID 624101; O75874; IDH1 R132H reductase, diaphorase/resazurin fluorescence, 60 min; 0.18% of 70,000 active; in the data active = inhibition above about 34%; inconclusive = no clear call, values can overlap the other calls; inactive = below about 11%;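 also: 0% = DMSO and 100% = no enzyme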
# Pf Dd2 growth: blocks growth of Plasmodium falciparum Dd2 parasites. P. falciparum Dd2 growth, SYBR Green, 72 h; active compounds read low. activity change, % at 10 µM. AID 1159554. 2.3% of 94,000 active; in the data active = activity change below about -80%; inconclusive = no clear call, values can overlap the other calls
# GASC1 inh: inhibitors of human demethylase GASC-1 KDM4C; inhibition, % at 12.5 µM; GST-KDM4C 2-372, H3K9me3 peptide, LANCE TR-FRET; AID 720574; 0.15% of 96,000 active;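 active = mean replicate inhibition above about 25%, with at least 55% of replicates also reaching it, limit read from the data, passing the limit was not always enough; inconclusive = only one of those two conditions met; inactive = neither condition met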
# Target sequence (Q9H3R0 2-372 limits assumed): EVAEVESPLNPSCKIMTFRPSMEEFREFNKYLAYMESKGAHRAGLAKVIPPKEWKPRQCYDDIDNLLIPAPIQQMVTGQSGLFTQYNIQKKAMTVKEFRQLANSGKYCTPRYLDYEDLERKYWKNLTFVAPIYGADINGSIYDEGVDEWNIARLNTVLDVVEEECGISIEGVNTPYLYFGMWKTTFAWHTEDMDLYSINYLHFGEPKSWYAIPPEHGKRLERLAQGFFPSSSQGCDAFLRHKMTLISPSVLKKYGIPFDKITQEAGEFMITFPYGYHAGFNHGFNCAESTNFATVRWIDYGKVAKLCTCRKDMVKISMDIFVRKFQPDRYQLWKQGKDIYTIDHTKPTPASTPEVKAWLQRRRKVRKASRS
#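 material = GST-tagged GASC-1 (JMJD2C) catalytic fragment, aa 2-372 | amount = enzyme final amount 10 nM | medium = HEPES buffer, pH 7.5, plus ascorbate | also added = H3K9me3 peptide substrate, Fe(II), 2-oxoglutarate | dosing = single dose | times = 30 min demethylation and 1 h detection at room temperature | detection = LANCE TR-FRET | read-out basis = Fall in 671/618 emission ratio as inhibition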
# T cruzi growth-1: T. cruzi proliferation inhibition. T. cruzi beta-gal in NIH3T3, GalScreen luminescence, 90 h. inhibition, % at 8.34 µM. 5.9% of 77,000 active. AID 624255;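 active = mean inhibition above about 93%, with at least 55% of replicates each passing it, limit read from the data, passing the limit was not always enough; inconclusive = only one of those two conditions holds; inactive = neither condition holds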
# T cruzi growth-2: blocks T. cruzi growth in NIH3T3 host cells; shares compounds with T cruzi growth-1; AID 651739; 72% of 5,600 active; inhibition, % at 8.35 µM; T. cruzi beta-gal in NIH3T3, GalScreen luminescence, 90 h;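 active = mean replicate inhibition above about 95% and at least 55% of replicates individually reaching it, limit read from the data; inconclusive = only one of the two criteria is met; inactive = neither criterion is met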
# T cruzi growth-3: blocks T. cruzi growth in NIH3T3 host cells; shares compounds with T cruzi growth-1; T. cruzi beta-gal in NIH3T3, GalScreen luminescence, 90 h; inhibition, % at 2.09 µM; 21% of 5,600 active;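 active = mean inhibition above about 95%, with at least 55% of replicates also reaching it, limit read from the data; inconclusive = meets just one of the two conditions; inactive = meets neither condition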;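 also: plate controls were neutral control median for no effect and positive control median for full effect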
# 3T3 cytotox: cytotoxicity in mouse NIH/3T3 fibroblasts; shares compounds with T cruzi growth-1; NIH/3T3 viability, CellTiter-Glo ATP luminescence, 90 h; cytotoxicity (signal decrease), % at 8.35 µM; 14% of 5,600 active; AID 651742;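 active = mean signal decrease across replicates above about 35% based on untreated-well scatter, with enough replicates individually passing, limit read from the data; inconclusive = no rule stated though some were filed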;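 also: 0% = median of neutral control wells and 100% = median of positive control wells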
# 3T3 cytotox 2: cytotoxicity in mouse NIH/3T3 fibroblasts; shares compounds with T cruzi growth-1; NIH/3T3 viability, CellTiter-Glo ATP luminescence, 90 h; inhibition, % at 24.9 µM; 56% of 5,600 active; AID 651744;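 active = mean loss of cell viability signal at or above a set limit, and enough replicates individually reaching it; inconclusive = meets only the mean limit or only the replicate share; inactive = meets neither condition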;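 also: 0% = median of neutral control wells and 100% = median of positive control wells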
# Numbers without * were called inactive; ? = inconclusive; · = no result shown. The list is not random: actives were taken first. Their share in the collection is about 5.9%.
SMILES,IDH1 mut inh,Pf Dd2 growth,GASC1 inh,T cruzi growth-1,T cruzi growth-2,T cruzi growth-3,3T3 cytotox,3T3 cytotox 2
C[C@@H]1CN([C@@H](C)CO)S(=O)(=O)c2ccc(C#Cc3ccccc3F)cc2O[C@@H]1CN(C)C(=O)c1ccc2c(c1)OCO2,-2,-78,4,·,·,·,·,·
N#C[C@H]1[C@H](c2ccc(C#Cc3cccc(F)c3)cc2)[C@@H](CO)N1C(=O)C1CC1,·,-24,2,102*,104*,83,14,15
Cc1cccc(-c2ccc([C@H]3[C@@H](CO)N4CCCCN(S(=O)(=O)c5ccccc5C)C[C@@H]34)cc2)c1,·,-13,-1,111*,112*,89,9,-3
O=C(COc1ccc2ccccc2c1)Nc1cccc(NC(=O)c2ccc(Cl)cc2Cl)c1,0,·,·,·,·,·,·,·
COc1ccc(-c2ccc3c(c2)[C@@H]2[C@@H](CCN2Cc2ccncc2)[C@@H](CO)N3)cc1,·,-79,2,84,·,·,·,·
COc1ccc(NC(=O)Nc2ccc3c(c2)C(=O)N([C@H](C)CO)C[C@H](C)[C@H](CN(C)Cc2ccc4c(c2)OCO4)OCCCC[C@H](C)O3)cc1,7,-68,0,?,98*,99*,9,103*
C/C=C1/C(=O)O[C@]2(C)C[C@@H]3OC(=O)C(COC)[C@]34O[C@@]12CC[C@@](C)(O)CC4=O (stereo not given in full),10,·,·,·,·,·,·,·
C[C@@H]1CN([C@@H](C)CO)C(=O)CCCn2cc(nn2)CO[C@@H]1CN(C)C(=O)c1ccc(N2CCN(C)CC2)cc1,1,-16,0,9,·,·,·,·
C[C@H]1CN([C@@H](C)CO)C(=O)c2cc(C#Cc3ccccc3)cnc2O[C@H]1CN(C)S(=O)(=O)c1ccccc1F,-1,-59,·,85,·,·,·,·
C[C@@H]1CCCCO[C@@H](CN(C)C(=O)Nc2ccccc2)[C@H](C)CN([C@@H](C)CO)C(=O)c2cc(N(C)C)ccc2O1,-2,-32,5,107*,71,8,-5,-20
CN1c2ccc(-c3ccc(F)cc3)cc2[C@H]2[C@H](CCN2C(=O)Cc2cccnc2)[C@H]1CO,·,20,3,?,92,55,-16,10
O=C(C1CC1)N1CCCCN2[C@H](CO)[C@@H](c3ccc(C#CC4CC4)cc3)[C@@H]2C1,·,23,·,105*,98*,70,20,37*
C[C@@H]1CN([C@@H](C)CO)C(=O)c2cc(NC(=O)C3CCCCC3)ccc2O[C@@H](C)CCCCO[C@H]1CN(C)Cc1ccccc1,·,-63,0,109*,108*,85,-18,45*
COc1ccc(CN(C)C[C@@H]2OCCCC[C@H](C)Oc3ccc(NC(=O)Nc4ccc(OC)cc4)cc3C(=O)N([C@@H](C)CO)C[C@@H]2C)cc1,2,-81*,0,100*,107*,-7,11,63*
C[C@H]1CN([C@@H](C)CO)S(=O)(=O)c2ccc(Br)cc2O[C@H]1CN(C)Cc1ccccc1F,·,-4,1,·,·,·,·,·
C[C@@H]1CCCCO[C@H](CN(C)S(=O)(=O)c2ccc(Cl)cc2)[C@@H](C)CN([C@@H](C)CO)C(=O)c2cc(NS(=O)(=O)c3ccc(Cl)cc3)ccc2O1,1,-69,0,·,·,·,·,·
C[C@H](CO)N1C[C@H](C)[C@@H](CN(C)C(=O)Nc2ccc(F)cc2)OCCCC[C@H](C)Oc2ccc(NC(=O)Nc3cccc4ccccc34)cc2C1=O,3,-32,12,105*,107*,55,9,?
C[C@@H](O)C#Cc1ccc([C@H]2[C@@H](CO)N3CCCCN(C(=O)c4ccc(F)cc4)C[C@@H]23)cc1,·,4,0,103*,46,30,-14,14
O=C(NO)c1ccc(C(=O)N/N=C/c2ccc(F)c(Oc3ccccc3)c2)cc1,0,·,·,·,·,·,·,·
CO[C@H](CN(C)S(=O)(=O)c1ccc(Cl)cc1)[C@H](C)CN(Cc1ccccc1Cl)[C@@H](C)CO,-1,-25,1,77,·,·,·,·
Cc1cc(C(=O)Nc2cccc3c2O[C@@H](CN(C)Cc2ccc(C(=O)O)cc2)[C@@H](C)CN([C@@H](C)CO)C3=O)n(C)n1,-1,-7,-1,·,·,·,·,·
O=C(CSc1nc2ccccc2c(=O)n1-c1ccccc1)Nc1ccc(Br)cc1Cl,0,·,·,·,·,·,·,·
COc1ccc(S(=O)(=O)Nc2ccc3c(c2)C(=O)N([C@@H](C)CO)C[C@@H](C)[C@@H](CN(C)S(=O)(=O)c2ccc(OC)cc2)OCCCC[C@@H](C)O3)cc1,2,-64,0,100*,107*,102*,-5,7
O=[N+]([O-])c1ccc(OCCCSc2ncccn2)cc1,0,·,·,·,·,·,·,·
O=C(NCc1ccccn1)c1ccccc1O,1,·,·,·,·,·,·,·
SMILES,IDH1 mut inh,Pf Dd2 growth,GASC1 inh,T cruzi growth-1,T cruzi growth-2,T cruzi growth-3,3T3 cytotox,3T3 cytotox 2
C[C@H](CO)N1C[C@H](C)[C@H](CN(C)S(=O)(=O)c2ccc(F)cc2)Oc2cc(Br)ccc2S1(=O)=O,-6,-7,-2,98*,100*,29,33,65*
C[C@@H]1CCCCO[C@@H](CN(C)S(=O)(=O)c2ccccc2)[C@H](C)CN([C@@H](C)CO)C(=O)c2cc(NC(=O)Nc3ccc(F)cc3)ccc2O1,5,-36,-2,104*,107*,38,1,-9
C[C@H]1CCCCO[C@H](CN(C)C(=O)Nc2ccc(F)cc2)[C@@H](C)CN([C@@H](C)CO)C(=O)c2cc(NC(=O)Nc3cccc4ccccc34)ccc2O1,0,-46,0,117*,113*,93,-17,-18
CCOC(=O)c1c(CSc2cccc3cccnc23)nc2c3ccccc3ccn12,0,·,·,·,·,·,·,·
C[C@H]1CN([C@@H](C)CO)C(=O)c2cc(/C=C/c3ccccc3)cnc2O[C@H]1CN(C)S(=O)(=O)c1ccccc1,-1,-45,-3,94,·,·,·,·
CN(C)C(=O)c1cccc(-c2ccc3c(c2)[C@H]2[C@H](CCN2C(=O)c2cccc(F)c2)[C@@H](CO)N3C)c1,·,-13,3,99*,103*,41,5,8
COc1cccc(CN2CC3(CN(CC4CCOCC4)C3)c3c([nH]c4cc(OC)ccc34)[C@@H]2CO)c1,·,-17,-1,·,·,·,·,·
CCCC#Cc1ccc2c(c1)O[C@H](CN(C)S(=O)(=O)c1cccc(F)c1)[C@H](C)CN([C@@H](C)CO)S2(=O)=O,1,-68,-1,124*,96*,99*,43*,76*
C[C@H]1CN([C@@H](C)CO)S(=O)(=O)c2ccc(C#Cc3ccccn3)cc2O[C@@H]1CN(C)C,0,13,-1,·,·,·,·,·
Cc1cc(I)ccc1NC(=O)Cn1cc([N+](=O)[O-])cn1,0,·,·,·,·,·,·,·
O=C(CSc1ncn[nH]1)Nc1ccc(-c2nc3ccccc3s2)cc1,0,·,·,·,·,·,·,·
